Assay results from ChEMBL document CHEMBL1144291, “Synthesis of 9-(2-beta-C-methyl-beta-d-ribofuranosyl)-6-substituted purine derivatives as inhibitors of HCV RNA replication” (Bioorg Med Chem Lett, 2005).
pEC50: −log10 of the molar value.

What was measured:
Hepatitis C virus [1] = test: Cytotoxicity concentration to inhibit hepatitis C virus RNA replication in a subgenomic replicon cell line; type: functional, Hepacivirus hominis
Outline: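 MTS assay run on samples set up in parallel with the HCV subgenomic replicon cultures.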

Hepatitis C virus [2] = test: Inhibition of hepatitis C virus RNA replication in a subgenomic replicon cell line; type: functional, organism-based, Hepacivirus hominis
Outline: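 HCV subgenomic replicon cells exposed to compound for 48 h; relative HCV replicon RNA then measured by luciferase reporter assay.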

| Structure (SMILES) | CC50 (Hepatitis C virus [1]) [µM] | pEC50 (Hepatitis C virus [2]) |
| --- | --- | --- |
| CNCCN(C)c1ncnc2c1ncn2C1O[C@H](CO)[C@@H](O)[C@@]1(C)O (stereo not given in full) | 300 | 3.70 |
| C[C@]1(O)C(n2cnc3c(N4CCOCC4)ncnc32)O[C@H](CO)[C@H]1O (stereo not given in full) | 300 | 4.00 |
| CCNc1ncnc2c1ncn2C1O[C@H](CO)[C@@H](O)[C@@]1(C)O (stereo not given in full) | 300 | 5.10 |
| C[C@]1(O)C(n2cnc3c(C(=N)NO)ncnc32)O[C@H](CO)[C@H]1O (stereo not given in full) | 300 | 4.00 |
| COC(=N)c1ncnc2c1ncn2C1O[C@H](CO)[C@@H](O)[C@@]1(C)O (stereo not given in full) | 300 | 3.92 |
| C[C@]1(O)C(n2cnc3c(NOCCO)ncnc32)O[C@H](CO)[C@H]1O (stereo not given in full) | 300 | 4.10 |
| C[C@]1(O)C(n2cnc3c(NCCN)ncnc32)O[C@H](CO)[C@H]1O (stereo not given in full) | 300 | 4.60 |
| CC1(C)OCC(CNc2ncnc3c2ncn3C2O[C@H](CO)[C@@H](O)[C@@]2(C)O)O1 (stereo not given in full) | 300 | 3.52 |
| CC(C)NC(=O)N(O)c1ncnc2c1ncn2C1O[C@H](CO)[C@@H](O)[C@@]1(C)O (stereo not given in full) | 300 | 5.22 |
| CCOc1ccccc1CNc1ncnc2c1ncn2C1O[C@H](CO)[C@@H](O)[C@@]1(C)O (stereo not given in full) | 250 | 4.30 |
| CCC(=O)N(O)c1ncnc2c1ncn2C1O[C@H](CO)[C@@H](O)[C@@]1(C)O (stereo not given in full) | 300 | 5.48 |
| COc1ncnc2c1ncn2C1O[C@H](COP(=O)(OCCSC(=O)C(C)(C)C)OCCSC(=O)C(C)(C)C)[C@@H](O)[C@@]1(C)O (stereo not given in full) | 300 | 7.00 |
| C[C@]1(O)C(n2cnc3c(NCC4CCCO4)ncnc32)O[C@H](CO)[C@H]1O (stereo not given in full) | 300 | 3.52 |
| C[C@]1(O)C(n2cnc3c(NO)ncnc32)O[C@H](CO)[C@H]1O (stereo not given in full) | 300 | 5.74 |
| CCNC(=O)N(OC)c1ncnc2c1ncn2C1O[C@H](CO)[C@@H](O)[C@@]1(C)O (stereo not given in full) | 300 | 4.10 |
| CONc1ncnc2c1ncn2C1O[C@H](CO)[C@@H](O)[C@@]1(C)O (stereo not given in full) | 300 | 5.40 |
| C[C@]1(O)C(n2cnc3c(N(O)C(=O)Nc4ccccc4)ncnc32)O[C@H](CO)[C@H]1O (stereo not given in full) | 300 | 5.74 |
| CCONc1ncnc2c1ncn2C1O[C@H](CO)[C@@H](O)[C@@]1(C)O (stereo not given in full) | 300 | 4.52 |
| CSc1ncnc2c1ncn2C1O[C@H](CO)[C@@H](O)[C@@]1(C)O (stereo not given in full) | 300 | 4.96 |
| C[C@]1(O)C(n2cnc3c(-c4ccco4)ncnc32)O[C@H](CO)[C@H]1O (stereo not given in full) | 300 | 3.56 |
| CN(C)c1ncnc2c1ncn2C1O[C@H](CO)[C@@H](O)[C@@]1(C)O (stereo not given in full) | 300 | 5.05 |
| C[C@]1(O)C(n2cnc3c(N4CCCS4)ncnc32)O[C@H](CO)[C@H]1O (stereo not given in full) | 200 | 4.82 |
| C[C@]1(O)C(n2cnc3c(NCCC(N)=O)ncnc32)O[C@H](CO)[C@H]1O (stereo not given in full) | 300 | 3.82 |

| Structure (SMILES) | CC50 (Hepatitis C virus [1]) [µM] | pEC50 (Hepatitis C virus [2]) |
| --- | --- | --- |
| C[C@]1(O)C(n2cnc3c2NCN=C3N(CCO)CCO)O[C@H](CO)[C@H]1O (stereo not given in full) | 300 | 4.70 |
| CC(CNC1=NCNc2c1ncn2C1O[C@H](CO)[C@@H](O)[C@@]1(C)O)c1ccccc1 (stereo not given in full) | 300 | 4.60 |
| C[C@]1(O)C(n2cnc3c2NCN=C3NCCO)O[C@H](CO)[C@H]1O (stereo not given in full) | 300 | 4.22 |
| CN(O)c1ncnc2c1ncn2C1O[C@H](CO)[C@@H](O)[C@@]1(C)O (stereo not given in full) | 300 | 5.40 |
| CON(C)c1ncnc2c1ncn2C1O[C@H](CO)[C@@H](O)[C@@]1(C)O (stereo not given in full) | 300 | 4.48 |
| CSc1cccc(Nc2ncnc3c2ncn3C2O[C@H](CO)[C@@H](O)[C@@]2(C)O)c1 (stereo not given in full) | 300 | 3.52 |
| C[C@]1(O)C(n2cnc3c(C(=N)N)ncnc32)O[C@H](CO)[C@H]1O (stereo not given in full) | 300 | 4.00 |
| C[C@]1(O)C(n2cnc3c(N(O)C(=O)OCc4ccccc4)ncnc32)O[C@H](CO)[C@H]1O (stereo not given in full) | 300 | 4.70 |
| CCNC(=O)Nc1ncnc2c1ncn2C1O[C@H](CO)[C@@H](O)[C@@]1(C)O (stereo not given in full) | 300 | 4.10 |
| C[C@]1(O)C(n2cnc3c(-c4ccsc4)ncnc32)O[C@H](CO)[C@H]1O (stereo not given in full) | 300 | 3.52 |
| CNc1ncnc2c1ncn2C1O[C@H](CO)[C@@H](O)[C@@]1(C)O (stereo not given in full) | 300 | 6.00 |
| COC(=O)N(O)c1ncnc2c1ncn2C1O[C@H](CO)[C@@H](O)[C@@]1(C)O (stereo not given in full) | 250 | 5.52 |
| CCOc1ncnc2c1ncn2C1O[C@H](CO)[C@@H](O)[C@@]1(C)O (stereo not given in full) | 300 | 4.89 |
| C[C@]1(O)C(n2cnc3c(O)ncnc32)O[C@H](CO)[C@H]1O (stereo not given in full) | 300 | 5.10 |
| CCOc1ncnc2c1ncn2C1O[C@H](COP(=O)(OCCSC(C)=O)OCCSC(C)=O)[C@@H](O)[C@@]1(C)O (stereo not given in full) | 300 | 7.10 |
| C[C@]1(O)C(n2cnc3c2NCN=C3NOCCO)O[C@H](CO)[C@H]1O (stereo not given in full) | 300 | 4.10 |
| C[C@]1(O)C(n2cnc3c(C(=N)S)ncnc32)O[C@H](CO)[C@H]1O (stereo not given in full) | 300 | 3.92 |
| COc1ncnc2c1ncn2C1O[C@H](CO)[C@@H](O)[C@@]1(C)O (stereo not given in full) | 300 | 5.05 |
| CCNC(=O)N(O)c1ncnc2c1ncn2C1O[C@H](CO)[C@@H](O)[C@@]1(C)O (stereo not given in full) | 200 | 5.66 |
| CCNC(=O)N(O)C1=NCNc2c1ncn2C1O[C@H](CO)[C@@H](O)[C@@]1(C)O (stereo not given in full) | 300 | 3.70 |
| C[C@]1(O)C(n2cnc3c(-c4cccs4)ncnc32)O[C@H](CO)[C@H]1O (stereo not given in full) | 200 | 4.10 |
| C[C@@]1(O)[C@H](O)[C@@H](CO)O[C@H]1n1cnc2c(N)ncnc21 | 300 | 6.52 |
